Experimental data taken from ChEMBL document CHEMBL1126221, “Antimitotic agents: structure-activity studies with some pyridine derivatives” (J Med Chem, 1992).
Values joined by “and” are separate entries in the source; they are usually repeats but may differ in a detail not shown here. Equal values may be shown once.

Experiments:
[1] = system: L1210; test: Concentration required to inhibit proliferation of cultured lymphoid leukemia L1210 cells to 50% growth over 48 hours; assay type: functional, cell-based; conditions: Mus musculus, L1210, 48 h
Outline: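 Cultured lymphoid leukemia L1210 cells were exposed to agent for 48 h. IC50 is the micromolar concentration that holds proliferation to 50% growth.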

[2] = system: P388; test: Compound was evaluated for antitumor activity against mice implanted with lymphatic leukemia P388 cells (10e6 tumor cells) after intraperitoneal administration of 400 mg/kg per injection (1-5 days); assay type: functional; conditions: Mus musculus, P388, ip
Outline: (§1)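 Mice implanted ip with 10⁶ lymphocytic leukemia P388 cells; drug given ip on days 1-5. Read-out is % increase in life span (% ILS) versus untreated controls, reported at the highest nontoxic dose tested.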

[3] = system: P388; test: Compound was evaluated for antitumor activity against mice implanted with lymphatic leukemia P388 cells (10e6 tumor cells) after intraperitoneal administration of 300 mg/kg per injection (1-5 days); assay type: functional; conditions: Mus musculus, P388, ip; outline: as §1
[4] = system: P388; test: Compound was evaluated for antitumor activity against mice implanted with lymphatic leukemia P388 cells (10e6 tumor cells) after intraperitoneal administration of 50 mg/kg per injection (1-5 days); assay type: functional; conditions: Mus musculus, P388, ip; outline: as §1
[5] = system: L1210; test: Effect of the compound(10 uM) on DNA synthesis in L1210 cells in culture measured as incorporation of [3H]L-Leu; assay type: functional, Mus musculus; conditions: in the assay text read “protein synthesis” for “DNA synthesis”
Outline: (§2)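 Cultured L1210 cells were treated with agent at 2.5–50 μM. Labeled precursor incorporation is reported as percent of control: [3H]dThd into DNA, […] into DNA and RNA, and [3H]L-Leu into protein.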

[6] = system: L1210; test: Effect on the mitosis of cultured L1210 cells measured in metaphase t 12 hours and 30 uM concentration; assay type: functional, Mus musculus
Outline: (§3)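 Cultured L1210 cells were exposed for 12 h to 0, 3, 10, 30, 50 or 100 μM agent. Read-out was the percentage of cells in metaphase.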

[7] = system: L1210; test: Effect on the mitosis of cultured L1210 cells measured ain metaphase t 12 hours and 3 uM concentration; assay type: functional, Mus musculus; outline: as §3
[8] = system: L1210; test: Effect of the compound(50 uM) on RNA synthesis in L1210 cells in culture measured as incorporation of [5-3H]-Urd; assay type: functional, Mus musculus; outline: as §2
[9] = system: P388; test: Compound was evaluated for antitumor activity against mice implanted with lymphatic leukemia P388 cells (10e6 tumor cells) after intraperitoneal administration of 240 mg/kg per injection (1-5 days); assay type: functional; conditions: Mus musculus, P388, ip; outline: as §1
[10] = system: L1210; test: Effect of the compound(25 uM) on DNA synthesis in L1210 cells in culture measured as incorporation of [3H]L-Leu; assay type: functional, Mus musculus; conditions: in the assay text read “protein synthesis” for “DNA synthesis”; outline: as §2
[11] = system: L1210; test: Compound was tested in vivo against mitosis of […] metaphase after 12 hr at 400 mg/kg dose; assay type: functional, Mus musculus
Outline: (§4)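 Mice implanted ip with L1210 leukemia cells got a single ip injection of test agent or control. Cells were harvested 6, 12 and 24 h after treatment and scored for percentage of cells in metaphase.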

[12] = system: L1210; test: Effect on the mitosis of cultured L1210 cells measured in metaphase at 12 hours and 0 uM concentration; assay type: functional, Mus musculus; outline: as §3
[13] = system: L1210; test: Effect of the compound(50 uM) on DNA synthesis in L1210 cells in culture measured as incorporation of [5-3H]-Urd; assay type: functional, Mus musculus; outline: as §2
[14] = system: L1210; test: Effect of the compound(10 uM) on DNA synthesis in L1210 cells in culture measured as incorporation of [5-3H]-Urd; assay type: functional, Mus musculus
[15] = system: L1210; test: Effect of the compound(50 uM) on DNA synthesis in L1210 cells in culture measured as incorporation of [3H]dThd; assay type: functional, Mus musculus; outline: as §2
[16] = system: L1210; test: Compound was tested in vivo against mitosis of […] metaphase after 12 hr at 600 mg/kg dose; assay type: functional, Mus musculus; outline: as §4
[17] = system: L1210; test: Effect of the compound(10 uM) on RNA synthesis in L1210 cells in culture measured as incorporation of [5-3H]-Urd; assay type: functional, Mus musculus; outline: as §2
[18] = system: L1210; test: Compound was tested in vivo against mitosis of […] metaphase after 24 hr at 400 mg/kg dose; assay type: functional, Mus musculus; outline: as §4
[19] = system: L1210; test: Compound was tested in vivo against mitosis of […] metaphase after 6 hr at 400 mg/kg dose; assay type: functional, Mus musculus; outline: as §4
[20] = system: L1210; test: Effect on the mitosis of cultured L1210 cells measured in metaphase at 12 hours and 10 uM concentration; assay type: functional, Mus musculus; outline: as §3
[21] = system: L1210; test: Effect of the compound(50 uM) on DNA synthesis in L1210 cells in culture measured as incorporation of [3H]L-Leu; assay type: functional, Mus musculus; conditions: in the assay text read “protein synthesis” for “DNA synthesis”; outline: as §2
[22] = system: L1210; test: Effect on the mitosis of cultured L1210 cells measured in metaphase at 12 hours and 100 uM concentration; assay type: functional, Mus musculus; outline: as §3
[23] = system: L1210; test: Compound was tested in vivo against mitosis of […] metaphase after 6 hr at 600 mg/kg dose; assay type: functional, Mus musculus; outline: as §4
[24] = system: L1210; test: Effect on the mitosis of cultured L1210 cells measured in metaphase at 12 hours and 50 uM concentration; assay type: functional, Mus musculus; outline: as §3
[25] = system: L1210; test: Effect of the compound(25 uM) on RNA synthesis in L1210 cells in culture measured as […]; assay type: functional, Mus musculus
[26] = system: L1210; test: Effect of the compound(25 uM) on DNA synthesis in L1210 cells in culture measured as incorporation of [5-3H]-Urd; assay type: functional, Mus musculus; outline: as §2
[27] = system: L1210; test: Compound was tested in vivo against mitosis of […] metaphase after 24 hr at 600 mg/kg dose; assay type: functional, Mus musculus; outline: as §4
[28] = system: P388; test: Compound was evaluated for antitumor activity against mice implanted with lymphatic leukemia P388 cells (10e6 tumor cells) after intraperitoneal administration of 13 mg/kg per injection (1-5 days); assay type: functional; conditions: Mus musculus, P388, ip; outline: as §1
[29] = system: L1210; test: Effect of the compound(2.5 uM) on DNA synthesis in L1210 cells in culture measured as incorporation of [5-3H]-Urd; assay type: functional, Mus musculus
[30] = system: L1210; test: Effect of the compound(5 uM) on DNA synthesis in L1210 cells in culture measured as incorporation of [3H]-L-Leu; assay type: functional, Mus musculus; conditions: in the assay text read “protein synthesis” for “DNA synthesis”; outline: as §2
[31] = system: L1210; test: Effect of the compound(5 uM) on DNA synthesis in L1210 cells in culture measured as incorporation of [5-3H]-Urd; assay type: functional, Mus musculus; outline: as §2
[32] = system: L1210; test: Effect of the compound(2.5 uM) on RNA synthesis in L1210 cells in culture measured as […]; assay type: functional, Mus musculus
[33] = system: L1210; test: Effect on the mitosis of cultured L1210 cells measured in metaphase at 12 hours and 3 uM concentration; assay type: functional, Mus musculus; outline: as §3
[34] = system: L1210; test: Effect of the compound(5 uM) on RNA synthesis in L1210 cells in culture measured as […]; assay type: functional, Mus musculus
[35] = system: L1210; test: Effect of the compound(10 uM) on DNA synthesis in L1210 cells in culture measured as incorporation of [3H]dThd; assay type: functional, Mus musculus; outline: as §2
[36] = system: L1210; test: Effect of the compound(2.5 uM) on DNA synthesis in L1210 cells in culture measured as incorporation of [3H]L-Leu; assay type: functional, Mus musculus; conditions: in the assay text read “protein synthesis” for “DNA synthesis”; outline: as §2
[37] = system: L1210; test: Effect on the mitosis of cultured L1210 cells measured in metaphase at 12 hours and 30 uM concentration; assay type: functional, Mus musculus; outline: as §3

Structure (SMILES): CCOC(=O)Nc1cc(N[C@@H](C)C(=O)c2ccccc2)c([N+](=O)[O-])c(N)n1
- IC50 [1]: 27 µM
- ILS at 400 mg/kg [2]: 39%

Structure (SMILES): CCOC(=O)Nc1cc(NC(C)C(=O)c2ccccc2)c([N+](=O)[O-])c(N)n1 (configuration not stated)
- IC50 [1]: 37 µM
- ILS at 300 mg/kg [3]: 2%

Structure (SMILES): CCOC(=O)Nc1cc(N[C@@H](C)[C@H](O)c2ccccc2)c(N)c(N)n1
- IC50 [1]: 1.3 µM
- ILS at 50 mg/kg [4]: 36%

Structure (SMILES): CCOC(=O)Nc1cc(NC(C)/C(=N/O)c2ccccc2)c([N+](=O)[O-])c(N)n1 (configuration not stated)
- IC50 [1]: 32 µM
- Control [5]: 79%
- Cells in metaphase [6]: 4%
- Cells in metaphase [7]: 2%
- Control [8]: 24%
- ILS at 240 mg/kg [9]: 80%
- Control [10]: 101%
- Cells in metaphase [11]: 0.8%
- Cells in metaphase [12]: 2%
- Control [13]: 17%
- Uridine incorporation into DNA (% of control) [14]: 38% and 42%
- Control [15]: 12%
- Cells in metaphase [16]: 1.4%
- Control [17]: 55%
- Cells in metaphase [18]: 1.6%
- Cells in metaphase [19]: 0.6%
- Cells in metaphase [20]: 3%
- Control [21]: 37%
- Cells in metaphase [22]: 5%
- Cells in metaphase [23]: 0.9%
- Cells in metaphase [24]: 14%
- Control [25]: 22%
- Control [26]: 25% and 13%
- Cells in metaphase [27]: 0.4%

Structure (SMILES): CCOC(=O)Nc1cc(NC(C)/C(=N/O)c2ccc(OC)cc2)c([N+](=O)[O-])c(N)n1 (configuration not stated)
- IC50 [1]: 4.2 µM
- ILS at 13 mg/kg [28]: 84%
- Control [5]: 82%
- Control [29]: 78% and 73%
- Control [30]: 87%
- Cells in metaphase [12]: 2%
- Uridine incorporation into DNA (% of control) [14]: 39%
- Control [31]: 60%
- Control [17]: 35%
- Control [32]: 55%
- Cells in metaphase [33]: 6%
- Cells in metaphase [20]: 26%
- Control [34]: 47%
- Control [35]: 44%
- Control [36]: 69%
- Cells in metaphase [22]: 2%
- Cells in metaphase [37]: 24%
